Screening results (PubChem)
KCNK9 inh – KCNK9 potassium channel inhibitors, primary screen, HEK293 cells, thallium flux | AID 488922, 2010 | B-score at 10 µM | FluxOR thallium flux fluorescence; hits give low values | 310,000 compounds, 1.2% hits | Potassium channel subfamily K member 9 (Homo sapiens), Q9NPC2;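 active means ratio B-score over 3 SD below the library mean, with starting fluorescence within 5 SD of its mean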;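 further: negative B-score means less thallium flux so channel inhibition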
hERG rescue – hERG rescue from dofetilide block, primary screen, cell-based, CHO-hERG, FluxOR thallium flux, dofetilide IC70 | activation (rescue from dofetilide block), less the hit threshold, % at 10 µM | dofetilide IC70 present | 310,000 compounds, 0.51% hits | Voltage-gated inwardly rectifying potassium channel KCNH2 (Homo sapiens), Q12809;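 active means activation above the mean of controls blocked by dofetilide plus 5 SD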;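 further: thallium influx through hERG after potassium depolarization seen as dye fluorescence rise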
KCNQ1 inh – inhibitors of human KCNQ1 channel, primary screen, cell-based, thallium flux, high-throughput; Potassium voltage-gated channel subfamily KQT member 1 (Homo sapiens), P51787; CHO-K1 KCNQ1, FluxOR thallium flux fluorescence; hits give high values; B-score at 10 µM; 310,000 compounds, 1.3% hits; AID 2642, 2010;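 active means compounds whose thallium flux B-score, printed positive for inhibition, exceeds three library SD while starting fluorescence stays within three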;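 further: channel opened by potassium depolarization with thallium stimulus after 20 min compound exposure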
Target sequence (P51787 whole entry, looked up): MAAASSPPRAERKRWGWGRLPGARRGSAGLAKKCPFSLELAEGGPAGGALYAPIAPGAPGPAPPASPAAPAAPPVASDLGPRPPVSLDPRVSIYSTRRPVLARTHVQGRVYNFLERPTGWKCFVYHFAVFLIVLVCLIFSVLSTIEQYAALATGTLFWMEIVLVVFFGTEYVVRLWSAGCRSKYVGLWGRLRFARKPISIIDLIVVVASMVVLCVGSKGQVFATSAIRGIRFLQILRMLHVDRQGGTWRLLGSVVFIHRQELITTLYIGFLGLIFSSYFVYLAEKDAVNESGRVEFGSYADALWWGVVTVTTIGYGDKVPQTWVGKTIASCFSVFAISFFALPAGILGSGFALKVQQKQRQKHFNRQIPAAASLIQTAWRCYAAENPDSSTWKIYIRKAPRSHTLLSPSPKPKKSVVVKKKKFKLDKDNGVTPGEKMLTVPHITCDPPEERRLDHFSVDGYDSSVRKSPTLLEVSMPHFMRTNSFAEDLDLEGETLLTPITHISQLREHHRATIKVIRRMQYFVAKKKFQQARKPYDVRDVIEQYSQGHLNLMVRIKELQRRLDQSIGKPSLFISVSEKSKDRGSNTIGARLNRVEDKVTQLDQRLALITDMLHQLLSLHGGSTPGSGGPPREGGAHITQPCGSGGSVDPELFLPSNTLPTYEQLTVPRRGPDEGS
KCNK3 block – human KCNK3 channel inhibitors, primary screen, CHO cells, FluxOR thallium flux, B-score; FluxOR fluorescence; hits give low values; 340,000 compounds, 0.84% hits; B-score at 10 µM; AID 602410, 2012;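 active means B-score under library mean minus 4 SD, starting fluorescence ratio at most library mean plus 5 SD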;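 further: more negative B-score means stronger inhibition of thallium flux through KCNK3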
KCNQ1 pot – potentiators or activators of KCNQ1 channel, primary screen, cell-based, thallium flux, high-throughput; 310,000 compounds, 0.35% hits; Potassium voltage-gated channel subfamily KQT member 1 (Homo sapiens), P51787; B-score at 10 µM; CHO-K1 KCNQ1, thallium flux FluxOR fluorescence; hits give high values;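 active means fluorescence ratio B-score, a plate-corrected score, at least three library SD, with initial intensity B-score within 5 SD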
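assay system = CHO-K1 cells stably expressing KCNQ1 | medium = assay buffer, equal DMSO in all wells | timing = 37 °C overnight plating, 90-min dark dye load, 20-min compound pretreatment | measured by = kinetic FluxOR thallium fluorescence, 10-s 1-Hz baseline, 110-s post-stimulus read | measure = fluorescence change relative to baseline, converted to B score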
KCNK9 inh conf – KCNK9 potassium channel inhibitors, confirmation, HEK293 cells, thallium flux, duplicate. FluxOR thallium flux fluorescence. AID 492992, 2010. 4,900 compounds, 43% hits. shares compounds with KCNK9 inh. inhibition, % at 10 µM;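 active means thallium signal inhibited by more than 5 SD of the compound-free buffer control wells, on both duplicate plates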;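 further: 0% = assay buffer control wells without compound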
Kir2-1 spec – mouse Kir2.1 channel inhibition, confirmation, selectivity assay for KCNK9 modulator project, cell-based, HEK293, thallium flux | Kir2.1 cells, FluxOR thallium flux fluorescence | inhibition, % at 10 µM | AID 492993, 2010 | 4,900 compounds, 4% hits | shares compounds with KCNK9 inh;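 active means thallium signal drop more than 5 SD beyond the mean of the no-compound control wells, seen in both duplicate plates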;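 further: signal is fluorescence rise after thallium addition divided by baseline fluorescence; plate controls were assay buffer only for no effect and full block by chlorpromazine control for full effect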
KCNK9 uninduced – thallium flux in non-induced HEK293 cells, confirmation, counter-screen for KCNK9 inhibitor project, cell-based, second counter screen, non-induced KCNK9-HEK293; shares compounds with KCNK9 inh; FluxOR thallium flux; inhibition, % at 10 µM; 4,900 compounds, 40% hits; AID 492997, 2010;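 active means thallium signal drop beyond 5 SD of the untreated control mean, on both duplicate plates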;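 further: plate controls were buffer only IC0 wells for no effect and SID17386958 at its maximal inhibitory level for full effect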
* = called active by the depositor; i = inactive; · = no result shown. Rows were chosen to be rich in hits. Some 3.1% of all compounds tested hit in one or more screens of this group.

SMILES | KCNK9 inh | hERG rescue | KCNQ1 inh | KCNK3 block | KCNQ1 pot | KCNK9 inh conf | Kir2-1 spec | KCNK9 uninduced
COc1ccc(N=C2SC(CC(=O)Nc3ccccc3OC)C(=O)N2Cc2ccco2)cc1 (centres undefined) | i | -10.4 | i | i | i | i | i | i
COCCN1C(=O)/C(=C/c2ccc(OCc3ccc(C(=O)O)cc3)c(OC)c2)SC1=Nc1ccccc1 | i | -33.0 | i | i | i | i | i | i
CC(=O)C1=C(C)NC(SCC(=O)c2ccc(Cl)cc2Cl)=C(C#N)C1c1ccco1 (centres undefined) | -10.3* | -20.2 | i | -9.61* | i | 61.0%* | i | 35.5%*
COc1ccc(/C=C2/SC(=S)N(NS(=O)(=O)c3ccc(C)cc3)C2=O)cc1 | i | -10.3 | i | i | 12* | i | i | i
CCN1CCN(CC(=O)n2c3c(c4ccccc42)CC(C)CC3)CC1 (centres undefined) | i | -7.4 | i | i | i | · | · | ·
Cc1cccc(NC(=S)N=Nc2c(O)n(CN3CCOCC3)c3ccccc23)c1C | i | -3.4 | i | i | i | · | · | ·
Cc1ccc2c(c1)cc1c(=O)n(CC(=O)NCCCc3ccccc3)nc(C)n12 | i | -1.7 | i | i | i | · | · | ·
COc1ccc(C)cc1NC(C)C(=O)NC(=O)NC1CCCCC1 (centres undefined) | · | · | · | i | · | · | · | ·
Cc1sc(NC(=O)c2ccco2)c(C(c2cccnc2)N2CCC(C)CC2)c1C (centres undefined) | -14.1* | -8.9 | 9* | i | i | 65.5%* | i | 42.5%*
COc1ccc(C(=O)Nc2nnc(Cc3ccc(OC)c(OC)c3)s2)cc1 | i | -4.8 | i | i | i | · | · | ·
COc1cccc(OC)c1C(=O)Nc1cccc(NC(=O)c2cccs2)c1 | -10.6* | -9.8 | i | i | i | 50.0%* | i | 28.5%*
CC(=O)c1ccc(NS(=O)(=O)c2ccc3c(c2)CCC(=O)N3)cc1 | · | · | · | i | · | · | · | ·
N#C/C(=C(/O)c1ccco1)c1nc2ccccc2s1 | i | -8.7 | i | i | i | · | · | ·
Clc1cccc(CN2CCN(Cc3nc(CCc4ccccc4)no3)CC2)c1 | i | -6.5 | i | i | i | i | i | i
COCCNC(=S)N(CCc1c(C)[nH]c2ccccc12)Cc1ccco1 | i | -5.7 | i | i | i | i | i | i
CCOc1ccc(NC(=O)CCCNC(=O)Cn2cnc3sc(C)c(C)c3c2=O)cc1 | i | -4.8 | i | i | i | · | · | ·
COc1cccc(CN(C)C(=O)c2ccc(Oc3ccccc3)cc2)c1OC | i | -10.3 | i | i | i | i | i | i
C=CC[C@@H](CC(=O)N(CCO)Cc1ccccc1)C(=O)NC[C@H](OC(=O)[C@@H](CC=C)Cc1ccc(F)cc1)c1ccccc1 | · | · | · | i | · | · | · | ·
CN(Cc1ccccn1)Cc1cn(Cc2ccccc2)nc1-c1ccc2c(c1)OCO2 | i | -10.1 | i | i | i | · | · | ·
COc1ccc(OC)c(C(=O)CSc2nccc(-c3ccc(Br)cc3)n2)c1 | -9.36* | -5.6 | i | i | i | i | i | 27.5%*
COc1cccc(CCc2nnc(CCC(=O)NCCC3CCCCO3)o2)c1 (centres undefined) | i | -3.4 | i | i | i | · | · | ·
CCc1ccc(C(=O)N2CCC(c3nc4ccccc4s3)CC2)cc1 | i | -12.7 | i | i | i | i | i | i
O=C(CSc1ncn[nH]1)N1N=C2/C(=C/c3ccccc3)CCCC2C1c1ccccc1 (centres undefined) | -12.3* | -9.4 | i | i | i | 52.5%* | i | 33.0%*
CC1CCN(C(=O)/C=C/c2ccc(C(C)(C)C)cc2)CC1 | -9.04* | -14.5 | i | i | i | 62.5%* | i | 50.0%*
CCN(C[C@H]1N[C@@](CC)(C(=O)OC)[C@H]2C(=O)N(C)C(=O)[C@@H]12)C(=O)Nc1ccccc1 | · | · | · | i | · | · | · | ·
